Compounds with a hit are over-represented: about 4.5% of the library has one in this group of screens.
CHO parental Ca = counter-screen for OX1R antagonists: effect in parental CHO cells | parental CHO-K1, ATP-induced calcium, Fluo-8 fluorescence | AID 463079 | 0.63% of 330,000 active | inhibition, % at 5.6 µM;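 active = inhibition above that plate's mean sample inhibition plus 3 SD, cut at about 26% in these data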;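 also: 0% = ATP-challenged DMSO wells and 100% = DMSO wells without ATP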
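Assay system – parental CHO cells · Reagent – ATP stimulus · Detection – intracellular calcium via Fluo-8 no-wash fluorescent dye · Evaluation – percent inhibition of ATP-evoked calcium rise, normalized to controls · Controls – ATP wells versus no-ATP DMSO wells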
TAAR1 agonist = agonists of human TAAR1; Q96RJ0; CHO RD-HGA16 TAAR1, Fluo-8 calcium fluorescence; vehicle wells 0%, saturating PEA agonist 100%; activation, % at 3 µM; 0.99% of 360,000 active;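 active = activation above the mean activation of all test compounds in the run plus 3 SD, cut at about 38% in these data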
Target sequence (Q96RJ0 whole entry, looked up): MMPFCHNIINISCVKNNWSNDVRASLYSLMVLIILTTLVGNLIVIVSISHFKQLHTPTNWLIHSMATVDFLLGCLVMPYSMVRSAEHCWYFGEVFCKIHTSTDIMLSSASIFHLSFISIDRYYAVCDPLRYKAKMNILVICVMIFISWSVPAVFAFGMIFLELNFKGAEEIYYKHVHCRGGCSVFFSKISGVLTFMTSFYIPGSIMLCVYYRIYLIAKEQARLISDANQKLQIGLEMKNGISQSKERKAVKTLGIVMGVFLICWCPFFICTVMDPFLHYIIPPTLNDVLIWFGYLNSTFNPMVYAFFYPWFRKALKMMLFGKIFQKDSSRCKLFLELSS
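Test system: RD-HGA16 (CHO) cells co-expressing Gα16 and hTAAR1; dosing: one-point dosing at 3 µM (nominal); timing: 17-24 h seeding, 75 min 37 °C dye, 30 min RT; signal: kinetic Fluo-8 calcium fluorescence; read-out basis: % activation relative to PEA EC100 response; controls: DMSO and PEA EC100; replicates: n 1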
TAAR1 antag = antagonists of human TAAR1; Q96RJ0; 1.5% of 360,000 active; CHO RD-HGA16 TAAR1, Fluo-8 calcium fluorescence, antagonist; inhibition, % at 3 µM;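 active = inhibition above a per-plate cutoff, the mean inhibition of test compounds on that plate plus 3 SD, cut at about 49% in these data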;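 also: 0% = DMSO plus EC80 beta-PEA response and 100% = DMSO alone without agonist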
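Test system: hTAAR1-expressing CHO RD-HGA16 cells, Gα16-coupled; Probe or stimulus: EC80 β-phenethylamine stimulus; Compound dosing: single nominal final test compound concentration of 3 µM; Timing: 140 s kinetic read after compound, 140 s after agonist; Signal: Fluo-8 calcium-sensitive fluorescence; Measure: % inhibition of agonist calcium response; Controls: DMSO and EC80 PEA controls.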
OX1R antag-1 = OX1R (human) antagonism; O43613; OX1R-expressing cells, FRET antagonist read-out; inhibition, % at 6.6 µM; 1.8% of 330,000 active; AID 485270; in the data active = inhibition mostly above about 38%, no sharp cut-off; inactive = mostly below about 40%;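 also: 0% = agonist challenge alone and 100% = reference antagonist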
OX1R antag-2 = human HCRTR1 antagonism; O43613; CHO/OX1R cells, Fluo-8 calcium fluorescence, orexin A; inhibition, % at 5 µM; 0.43% of 330,000 active;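 active = inhibition above its plate's threshold, mean inhibition of all tested compounds on the plate plus 3 SD, cut at about 37% in these data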;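 also: 0% = orexin A challenge wells and 100% = SB-334867-A antagonist wells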
GPR7 antagonist = blocks human GPR7 receptor signaling. GPR7-expressing cells, fluorescence antagonist assay. inhibition, % at 4.4 µM. 1.1% of 290,000 active. AID 1861; in the data active = inhibition above about 16%, passing the limit was not always enough;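 also: cells stimulated with the agonist NPW; 0% = agonist with vehicle and 100% = vehicle without agonist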
Target sequence (P48145 whole entry, looked up): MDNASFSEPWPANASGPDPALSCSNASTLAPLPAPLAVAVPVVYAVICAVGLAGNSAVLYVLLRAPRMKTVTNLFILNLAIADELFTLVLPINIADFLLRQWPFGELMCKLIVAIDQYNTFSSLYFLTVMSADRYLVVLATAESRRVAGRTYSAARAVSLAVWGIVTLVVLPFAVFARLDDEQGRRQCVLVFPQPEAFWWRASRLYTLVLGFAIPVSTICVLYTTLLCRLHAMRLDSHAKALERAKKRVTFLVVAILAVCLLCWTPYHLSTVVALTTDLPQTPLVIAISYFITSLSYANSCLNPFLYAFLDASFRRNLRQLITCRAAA
TAAR1 ag confirm = human TAAR1 agonism, confirmed | shares compounds with TAAR1 agonist | CHO RD-HGA16 TAAR1, Fluo-8 calcium fluorescence; scaled: DMSO 0%, maximal phenethylamine 100% | activation, % at 3 µM | 82% of 2,400 active;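 active = activation above a cutoff set at the run's mean compound activation plus 3 SD, cut at about 39% in these data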
Ga16 nonsel ag = nonselective agonist in parental cells, TAAR1 agonist counter-screen; shares compounds with TAAR1 agonist; CHO-Ga16 parental, Fluo-8 calcium fluorescence; normalized to maximal ATP response, DMSO zero; activation, % at 3 µM; 50% of 2,400 active; AID 651787;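 active = activation above the run cutoff, the mean activation over all tested wells plus 3 SD, cut at about 12% in these data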;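 also: 0% = DMSO wells and 100% = maximal ATP response on the peak over basal ratio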
TAAR1 desensitize = counter-screen for human TAAR1 agonists: agonists that desensitize TAAR1; shares compounds with TAAR1 agonist; CHO RD-HGA16 hTAAR1, Fluo-8 calcium, beta-PEA response inhibition; inhibition, % at 3 µM; 46% of 2,400 active; AID 651951;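 active = inhibition above the run cutoff, the mean inhibition of all test compounds plus 3 SD, cut at about 49% in these data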;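 also: beta-PEA stimulus applied at its EC80; loss of beta-PEA calcium signal after compound pretreatment read as receptor desensitization; 0% = DMSO with beta-PEA at EC80 and 100% = DMSO alone without agonist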
Ga16 antag count = counter-screen for TAAR1 agonists: nonselective Ga16 antagonists; 39% of 2,400 active; CHO-Ga16 ATP-induced calcium, Fluo-8 fluorescence; inhibition, % at 3 µM; shares compounds with TAAR1 agonist;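 active = inhibition above the plate's mean compound inhibition plus 3 SD, computed per plate, cut at about 22% in these data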;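 also: 0% = EC80 ATP with DMSO and 100% = DMSO wells without ATP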
Starred values were filed as active, the others as inactive; x = no result given.

SMILES	CHO parental Ca	TAAR1 agonist	TAAR1 antag	OX1R antag-1	OX1R antag-2	GPR7 antagonist	TAAR1 ag confirm	Ga16 nonsel ag	TAAR1 desensitize	Ga16 antag count
c1ccc(Nc2nc(-c3ccccc3)nc3ccccc23)cc1	-16.6	1.8	14.5	9.4	-15.4	-5.6	x	x	x	x
CC(=O)c1c(NCCc2ccccc2)nc(=S)n(-c2ccccc2)c1C	-8.3	49.7*	11.7	4.4	-20.7	-5.8	70.6*	18.1*	23.9	6.5
CCOC(=O)C1=CCN(S(=O)(=O)c2ccc(Br)cc2)C1c1cccc(Br)c1 (stereo not drawn)	x	0.0	-2.5	x	x	x	x	x	x	x
COc1ccc(C(=O)NCC(=O)NCC(=O)OCc2ccc(Cl)cc2)cc1	-23.0	-0.9	-20.4	-3.9	-23.2	10.5	x	x	x	x
O=C(COc1ccc(F)cc1Br)N1CCc2ccccc21	-15.4	75.9*	82.8*	12.5	-20.9	0.2	1.1	2.9	-7.2	0.9
C#CCOc1ccc(/C=C2/C(=O)NN(c3ccc(F)cc3)C2=O)cc1OC	-1.7	99.4*	13.7	-7.4	-1.6	-24.9	91.9*	55.2*	43.7	18.3
COc1ccccc1N(C(=O)CNC(=O)c1ccco1)C(C(=O)NCC1CCCO1)c1ccccc1 (stereo not drawn)	-9.1	0.5	10.7	2.5	-11.0	1.7	x	x	x	x
Cc1ccc(-c2cc(-c3ccccc3)nc(N/N=C/c3cccnc3)n2)cc1	-13.3	7.3	35.6	5.2	-9.7	-7.4	x	x	x	x
O=C(O)CCc1ccc(-c2cccs2)n1CCc1ccccc1	-11.2	62.4*	32.2	13.6	-18.3	-5.6	82.9*	0.0	72.6*	4.5
Cc1sc2cc3c(c(C(=O)c4ccccc4)[n+]2c1C)-c1cccc2cccc-3c12	2.5	1.4	-4.8	20.0	-0.1	-9.9	x	x	x	x
CCn1c(=O)c(C)nn2c3ccccc3nc12	-4.0	8.7	-9.4	23.5	6.1	7.3	x	x	x	x
Cc1ccc(CN2CCNC(=O)C2CC(=O)N(C)CCc2ccccc2)cc1 (stereo not drawn)	-14.1	59.2*	-10.8	6.9	-26.6	-12.9	77.7*	0.4	37.1	0.4
O=C(Cc1n[nH]c(=O)[nH]c1=O)N/N=C/c1ccccc1	-4.6	65.9*	19.1	9.0	6.9	4.4	73.9*	-0.3	55.0*	10.2
CN1C(=S)N(c2cccnc2)C(=O)/C1=C\c1ccc(C(C)(C)C)cc1	-15.7	8.2	5.2	23.3	12.2	-0.6	x	x	x	x
CCc1ccc(N=C2NC(=O)/C(=C/c3cc(OC)c(O)c(OC)c3)S2)cc1	x	3.5	17.3	x	x	-15.4	x	x	x	x
Cc1cc2c(c(=O)o1)[C@@]1(C(=O)N(C)c3ccccc31)C1=C(CC(C)(C)CC1=O)O2	x	13.8	-19.5	x	x	x	x	x	x	x
COc1cc2nc(/C=C/c3ccc(N(C)C)cc3)sc2cc1SC	51.8*	100.9*	52.0*	26.8	60.2*	4.5	46.1*	93.3*	66.8*	87.0*
CC(CNC(=O)[C@H]1O[C@@H](n2cnc3c(=O)[nH]c(N)nc32)[C@H](O)[C@@H]1O)c1ccccc1 (stereo partly drawn)	x	84.2*	66.5*	x	x	x	94.4*	0.4	79.7*	-0.7
O=S(=O)(c1ccc(C(F)(F)F)cc1)N1CCCc2nc(-c3ccc(Br)cc3)ccc21	x	-0.1	-26.1	x	x	x	x	x	x	x
COC(=O)C1=C(C)N(C)C(=NCc2ccc3c(c2)OCO3)NC1c1ccc(F)cc1 (stereo not drawn)	x	7.4	-16.9	x	x	x	x	x	x	x
CN(C)c1ccc(/C=C/c2cccc[n+]2[O-])cc1	3.0	1.3	-5.7	28.1	-0.3	-8.4	x	x	x	x
C[C@H]1COC(=O)[C@@H](CC(=O)OC(C)(C)C)C/C=C\C[C@H](CC(=O)NCCO)C(=O)N1	1.3	0.1	8.4	-3.6	-10.8	x	x	x	x	x
COc1ccccc1-c1csc(C(O)c2ccccc2)n1 (stereo not drawn)	x	-1.5	-24.2	x	x	x	x	x	x	x
Cc1ccc(N2C(=O)c3ccc(C(=O)N4CCN(Cc5ccccc5)CC4)cc3C2=O)cc1	15.3	86.7*	80.7*	13.3	16.9	-12.5	93.9*	49.2*	96.5*	73.9*
COc1ccc(Cl)cc1C(=O)NNC(=S)NC(=O)c1cc(-c2ccccc2)nc2ccccc12	12.8	104.3*	74.7*	10.2	1.6	17.3	114.1*	96.2*	101.8*	86.7*
SMILES	CHO parental Ca	TAAR1 agonist	TAAR1 antag	OX1R antag-1	OX1R antag-2	GPR7 antagonist	TAAR1 ag confirm	Ga16 nonsel ag	TAAR1 desensitize	Ga16 antag count
CCCOc1ccc(C(=O)NNC(=S)NC(=O)c2cc(-c3ccc(Cl)cc3)nc3ccccc23)cc1	12.5	61.7*	85.3*	28.5	12.0	-6.3	105.4*	77.9*	102.6*	93.8*
O=C(NCCc1ccccc1)/C(=C\c1ccc([N+](=O)[O-])cc1)NC(=O)c1ccc(Br)cc1	3.5	55.7*	-14.5	9.7	8.3	-7.1	36.4	0.4	-3.1	8.9
O=C(O)c1cccc(Nc2nc(-c3ccccc3)nc3ccccc23)c1	1.4	2.4	20.1	6.2	10.2	-10.6	x	x	x	x
CCCCCN=C(C)c1c(O)c2ccccc2oc1=O	-3.1	58.0*	16.3	35.2	-15.0	8.2	58.3*	1.6	11.7	2.3
C=CCN1[C@@H](C)[C@H](c2ccccc2)Oc2cccc(NCCc3ccccc3)c2S1(=O)=O	x	97.3*	35.8	x	x	x	72.1*	1.1	18.8	9.1
Cc1ccccc1C(=O)NNC(=S)NC(=O)c1ccc(Cl)cc1Cl	2.1	181.3*	108.9*	13.3	22.5	-3.6	132.4*	103.1*	104.1*	80.7*
O=c1[nH]c(SCc2nc3c(cnn3-c3ccccc3)c(=O)[nH]2)nc2ccccc12	x	7.5	4.3	x	x	-5.4	x	x	x	x
Cc1ccc(NC(=S)Nc2cccc(-c3n[nH]c(=S)o3)c2)cc1	-4.4	1.9	-4.3	9.6	-4.9	-16.8	x	x	x	x
CCOC(=O)c1sc(NCCNc2nc(C)c(C(=O)OCC)s2)nc1C	-18.3	x	x	23.8	-22.9	x	x	x	x	x
COC(=O)[C@]12C[C@H](CC(=O)N3CCSCC3)C(=O)N(Cc3ccccc3)C1=C[C@H](C(C)C)O[C@@H]2C1CC1	x	4.0	-35.6	x	x	x	x	x	x	x
CCN(CC)S(=O)(=O)c1ccc(C(=O)NCCSc2c[nH]c3ccccc23)cc1	-7.9	54.9*	86.4*	16.1	-28.7	-5.1	1.1	3.3	16.3	16.6

Screening results as filed in PubChem.
